# Results taken from ChEMBL document CHEMBL1799977, “Discovery of MK-0952, a selective PDE4 inhibitor for the treatment of long-term memory loss and mild cognitive impairment” (Bioorg Med Chem Lett, 2010).
# Active and inactive are the calls of the source. No cut-off for these calls is given here.
# Columns and labels:
# [1] = Inhibition of PDE4 activity in rat whole blood assessed as inhibition of LPS-induced TNF-alpha release; format: tissue-based
# Rattus norvegicus [2] = test: Cognitive enhancing effect in Lister rat assessed as recognition of novel object at 0.1 mg/kg, po pretreated 90 mins before sample phase by novel object recognition test; format: functional, organism-based; design: dose 0.1 mg/kg
# Summary of the method: (§1)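 Novel object recognition in rats. Oral dosing in 0.5% methocel 90 min before the sample trial, which ended at 25 s of exploration or 3 min. Choice trial followed with a familiar and a novel object. d2 score = (novel − familiar)/total exploration. n = 21–24; Newman–Keuls test.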
# Plasma [3] = test: Drug level in plasma of Lister rat during conditional taste aversion test; format: ADME, cell-free
# Summary of the method: (§2)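 Male hooded Lister rats in the conditioned taste aversion test given oral compound in 0.5% methocel. Plasma and whole brain levels were measured on the tested animals 90 min post-dosing.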
# Brain [4] = test: Drug level in brain of Lister rat during conditional taste aversion test; format: ADME, tissue-based; conditions: in vivo, read-out: Drug uptake; summary of the method: as §2
# Brain [5] = test: Drug level in brain of Lister rat during water maze delayed matching to position test; conditions: in vivo, read-out: Drug uptake
# Plasma [6] = test: Drug level in plasma of Lister rat during water maze delayed matching to position test
# Rattus norvegicus [7] = species: Rattus norvegicus; test: Cognitive enhancing effect in Lister rat assessed as change in escape latency pretreated 30 mins before sample phase by water maze delayed matching to position test; format: functional; conditions: read-out: MED
# Summary of the method: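 Rats in a water maze with the platform moved daily, four 60 s trials per day over five days. Oral dosing in 0.5% methocel, 90 or 30 min before the sample trial. Savings score = escape latency difference between trials 1 and 2 over a 4 h delay. n = 10; Newman–Keuls test.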
# Rattus norvegicus [8] = species: Rattus norvegicus; test: Induction of adverse effect in Lister rat assessed as induction of malaise by conditional taste aversion test; format: organism-based; conditions: in vivo
# Summary of the method: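 Singly housed male hooded Lister rats, water-deprived 22.5 h/day. On two conditioning days they had 20 min access to 0.1% saccharin, then received oral compound in 0.5% methocel, vehicle, or LiCl 30 mg/kg ip. Consumption on test day was compared with baseline (n = 6–8; Dunnett's test).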
# Rattus norvegicus [9] = test: Oral bioavailability in Sprague-Dawley rat at 10 mg/kg; format: ADME, organism-based; conditions: in vivo
# [10] = target: 3',5'-cyclic-AMP phosphodiesterase 4A (Homo sapiens, UniProt P27815); test: Inhibition of PDE4A; conditions: pooled result: one value given for 3 cell lines, strains, targets or settings
# Sequence of 3',5'-cyclic-AMP phosphodiesterase 4A (P27815 whole entry, the tested form may be a part): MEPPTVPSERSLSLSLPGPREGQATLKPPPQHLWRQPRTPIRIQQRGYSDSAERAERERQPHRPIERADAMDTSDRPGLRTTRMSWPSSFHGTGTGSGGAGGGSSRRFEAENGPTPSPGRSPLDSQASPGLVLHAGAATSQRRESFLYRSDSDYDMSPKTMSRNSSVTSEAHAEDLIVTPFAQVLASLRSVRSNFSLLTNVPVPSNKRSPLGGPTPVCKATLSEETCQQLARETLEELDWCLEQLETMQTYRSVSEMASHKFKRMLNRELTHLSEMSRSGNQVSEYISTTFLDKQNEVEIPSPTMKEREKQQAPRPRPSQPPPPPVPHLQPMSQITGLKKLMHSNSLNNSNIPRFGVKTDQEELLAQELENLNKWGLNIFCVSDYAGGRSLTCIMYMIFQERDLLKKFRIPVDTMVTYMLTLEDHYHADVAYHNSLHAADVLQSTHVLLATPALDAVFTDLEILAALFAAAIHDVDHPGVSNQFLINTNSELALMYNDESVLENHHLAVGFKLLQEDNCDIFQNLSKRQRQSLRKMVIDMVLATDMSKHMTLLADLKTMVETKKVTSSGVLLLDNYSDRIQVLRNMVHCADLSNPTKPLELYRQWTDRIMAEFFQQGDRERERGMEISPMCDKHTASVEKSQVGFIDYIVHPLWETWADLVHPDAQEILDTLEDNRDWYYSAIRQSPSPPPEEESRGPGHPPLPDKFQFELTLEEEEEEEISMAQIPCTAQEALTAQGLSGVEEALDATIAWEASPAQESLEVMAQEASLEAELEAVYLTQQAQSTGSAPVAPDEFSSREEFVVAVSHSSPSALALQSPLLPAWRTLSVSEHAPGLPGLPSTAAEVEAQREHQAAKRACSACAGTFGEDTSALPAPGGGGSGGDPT
# Summary of the method: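 Catalytic domains of PDE4A, B and D expressed as GST constructs in SF9 cells (baculovirus). IC50s are averages of at least two experiments.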
# Rattus norvegicus [11] = test: Half life in Sprague-Dawley rat at 10 mg/kg, po and 5 mg/kg, iv; format: ADME, organism-based; conditions: in vivo
# Phosphodiesterase 4 = Phosphodiesterase 4 (Homo sapiens, UniProt P27815+Q08499+Q07343+Q08493); test: Inhibition of PDE4 activity in human whole blood assessed as inhibition of LPS-induced TNF-alpha release
# [12] = Ratio IC50 for PDE4 activity in human whole blood to IC50 for PDE4; format: tissue-based
# Summary of the method: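 Ratio of two IC50s. The numerator is from human whole blood stimulated with LPS, read as inhibition of TNF-α release. The denominator (PDE4QT) is the mean of the IC50s on the PDE4A, B and D catalytic domains. These were expressed as GST constructs in Sf9 cells by baculovirus. Each IC50 is the average of at least two experiments.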
# Rattus norvegicus [13] = test: Cognitive enhancing effect in Lister rat assessed as recognition of novel object at 0.01 mg/kg, po pretreated 90 mins before sample phase by novel object recognition test; format: functional, organism-based; design: dose 0.01 mg/kg; summary of the method: as §1
IC50 [1] [nM],concentration (Plasma [3]) [nM],concentration (Brain [4]) [nM],concentration (Brain [5]) [nM],concentration (Plasma [6]) [nM],F (Rattus norvegicus [9]) [%],IC50 [10] [nM],t1/2 (Rattus norvegicus [11]) [h],IC50 (Phosphodiesterase 4) [nM],SMILES,Activity (Rattus norvegicus [2]),minimal effective dose (Rattus norvegicus [7]) [mg/kg],MED (Rattus norvegicus [8]) [mg/kg],Ratio IC50 [12],Activity (Rattus norvegicus [13])
23,113,21,5.1,27,,,,,Cc1noc(/C(=C/c2cccc(-c3cc(C(C)(C)S(C)(=O)=O)cc4cccnc34)c2)c2ccc(S(C)(=O)=O)cc2)n1,Active,0.3,1,,
,,,,,78,0.57,1.7,300,O=C(NC1CC1)c1cn(-c2cccc(-c3ccc(C4CC4C(=O)O)cc3)c2)c2ncccc2c1=O (racemic),,,,,
,,,,,,,,,O=C(NC1CC1)c1cn(-c2cccc(-c3ccc([C@@H]4C[C@H]4C(=O)O)c(F)c3)c2)c2ncccc2c1=O,Active,,,1040,Active
